Screening results as filed in PubChem BioAssay.
PREPL inhibitor = PREPL enzyme inhibitors, primary screen, biochemical, fluorescence polarization; inhibition, % at 5.96 µM; 320,000 tested, 0.68% active; recombinant PREPL, fluorescence polarization activity-based probe; Prolyl endopeptidase-like (Homo sapiens), Q4J6C6; in the data active = inhibition above about 43%
CTSL1 counter = Fasciola hepatica cathepsin L1 inhibitors, primary screen, counter-screen for PFM18AAP inhibitor project, biochemical, QFRET, fluorogenic peptide substrate; 300,000 tested, 0.49% active; recombinant F. hepatica cathepsin L1, Z-Leu-Arg-MCA fluorescence; inhibition, % at 5.96 µM;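 active = inhibition above the mean of all tested compounds plus 3 SD, set per screening campaign, cut at about 17% in these data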
PP5 inh = PP5 phosphatase inhibitors, primary screen, biochemical, fluorescence; AID 1987, 2009; purified PP5c, OMFP substrate fluorescence; 320,000 tested, 0.18% active; inhibition, % at 6.7 µM; Serine/threonine-protein phosphatase 5 (Homo sapiens), P53041;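 active = inhibition above the campaign's mean inhibition across all tested compounds plus 3 SD, cut at about 9.5% in these data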
UBC13 polyUb = UBC13 polyubiquitin chain formation inhibitors, primary screen, biochemical, TR-FRET, uHTS | AID 485273, 2010 | 330,000 tested, 0.47% active | inhibition, % at 20 µM; in the data active = inhibition above about 45%, passing the limit was not always enough
Target sequence (P61088 whole entry, looked up): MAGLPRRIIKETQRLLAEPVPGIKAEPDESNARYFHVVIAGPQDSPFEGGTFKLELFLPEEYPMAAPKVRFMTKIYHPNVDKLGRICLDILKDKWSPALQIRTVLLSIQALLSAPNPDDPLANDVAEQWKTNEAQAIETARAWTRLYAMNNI
PP1 inh = PP1-alpha phosphatase inhibitors, primary screen, counter-screen for PP5 inhibitor project, biochemical, fluorescence, OMFP substrate, single point; 320,000 tested, 0.9% active; purified PP1alpha; inhibition, % at 6.7 µM; AID 2235, 2010; Serine/threonine-protein phosphatase PP1-alpha catalytic subunit (Homo sapiens), P62136;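 active = inhibition above the mean inhibition of all tested compounds plus 3 SD, computed separately for each screening campaign, cut at about 15% in these data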
UCH37 inh = inhibitors of human UCH37 deubiquitinase, primary screen, biochemical, Ub-AMC cleavage, fluorescence; Ubiquitin carboxyl-terminal hydrolase isozyme L5 (Homo sapiens), Q9Y5K5; inhibition, % (no concentration beside the values); 330,000 tested, 0.33% active; purified proteasome/UCH37;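 active = mean inhibition over replicate wells above about 20%, limit read from the data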
Target sequence (Q9Y5K5 whole entry, looked up): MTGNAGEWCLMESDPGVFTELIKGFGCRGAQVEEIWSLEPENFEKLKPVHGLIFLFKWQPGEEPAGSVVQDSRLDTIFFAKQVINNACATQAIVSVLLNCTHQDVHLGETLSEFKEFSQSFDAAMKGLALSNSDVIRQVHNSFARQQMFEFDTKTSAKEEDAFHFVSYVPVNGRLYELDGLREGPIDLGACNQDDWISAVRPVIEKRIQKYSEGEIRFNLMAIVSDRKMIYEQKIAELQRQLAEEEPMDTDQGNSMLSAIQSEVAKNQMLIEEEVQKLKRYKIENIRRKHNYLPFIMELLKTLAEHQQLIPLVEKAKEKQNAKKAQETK
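Signal – fluorescence, ex 355 nm, em 460 nm · System – Proteasome-bound UCH37 · Input – 0.15 nM proteasome as dispensed · Timing – 30 min preincubation with enzyme, 25 min cleavage at room temperature · Read-out basis – percent inhibition of cleavage signal versus uninhibited and no-proteasome wells · Medium – Tris-HCl pH 7.4 with ATP-MgCl2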
A number is an active result; – = inactive; · = no result given. Rows were chosen to be rich in hits. Some 2.3% of all compounds tested hit in one or more screens of this group.

SMILES	PREPL inhibitor	CTSL1 counter	PP5 inh	UBC13 polyUb	PP1 inh	UCH37 inh
O=C(N/N=C/C=C/c1ccco1)c1cnccn1	–	–	–	–	–	·
O=C(CNC(=O)C1CCCCC1)OCC(=O)c1ccc(Cl)s1	–	18	–	–	–	–
Nc1scc2c(C(=O)N/N=C/c3ccc(Cl)cc3)nn(-c3ccccc3)c(=O)c12	–	34	–	–	–	·
COC/C=C/C1=CC2=CC(=O)C(C)(OC(=O)c3cnc4ccccc4n3)C(=O)C2=CN1c1ccc(OC)cc1 (stereo not given)	–	–	–	–	18	–
Cc1cccc(Cc2cnc(N3C(=N)SC(c4ccccc4)C3=O)s2)c1 (stereo not given)	–	–	–	–	15.2	–
Cn1cnnc1SCc1ccc(-c2ccc(Br)cc2)o1	–	59.5	–	–	–	–
COc1ccccc1NC(=O)COc1ccc(C=Nn2cnnc2)cc1OC	·	·	·	·	·	–
Cc1ccc2cc(CN(Cc3ccc(F)cc3)Cc3nnnn3C3CCCC3)c(=O)[nH]c2c1	–	–	–	–	–	–
Cc1ccc(S(=O)(=O)CCC(=O)N(CCCN2CCOCC2)c2nc3ccccc3s2)cc1	–	–	–	–	–	–
Cn1cccc1CC(=O)N/N=C\c1c2ccccc2cc2ccccc12	–	–	–	–	16	·
COc1cccc(C(=O)Nc2ccc(-c3nc4ccccc4o3)c(O)c2)c1	–	–	–	–	16	–
CC(C)[C@@H]1CC[C@@H](C)C[C@H]1OC(=O)C[n+]1cc(-c2ccc(Cl)cc2)n2c1CCCCC2	–	–	–	–	–	–
Cc1cc(C(=O)COC(=O)CC2Sc3ccccc3NC2=O)c(C)n1-c1ccc(Br)cc1 (stereo not given)	–	–	–	–	17	–
N#CC1=C(N)C(C#N)(C#N)C2(C(=O)Nc3ccccc32)C2CCCC=C12 (stereo not given)	–	20	–	–	–	–
CC(C)COC(=O)N1CC(O)CC1C(=O)Nc1ccc2c(c1)OCO2 (stereo not given)	–	·	–	–	–	–
COc1ccc(N2CCN(c3oc(-c4ccccc4OC)nc3C#N)CC2)cc1	51.7	–	–	–	–	–
Cc1cccc(C=NNC(=O)c2cccc(Cl)c2)n1	·	·	·	·	·	–
COc1ccccc1C1C(C(=O)c2cc3ccccc3o2)=C(O)C(=O)N1c1cc(C)on1 (stereo not given)	–	–	–	–	20	–
O=C(COc1ccccc1Cc1ccccc1)NCCCN1CCOCC1	–	20	–	–	–	–
COc1cccc(-n2nnnc2SCC(=O)NCc2ccc3c(c2)OCO3)c1	–	–	–	–	–	–
CC(C)C1Nc2ccc(C(=O)O)cc2C2C=CCC21 (stereo not given)	–	–	–	–	–	–
O=[N+]([O-])c1ccccc1/C=C/C=NNc1nc(N2CCCCC2)nc(N2CCCCC2)n1	·	·	·	·	·	–
CC(CC(=O)Nc1cc(C)ccn1)=NNC(=O)c1cccc(F)c1	·	·	·	·	·	–
O=C(NN=Cc1cccs1)c1n[nH]c2c1CCC2	·	·	·	·	·	–
O=C(O)/C=C/S(=O)(=O)c1ccc2ccccc2c1	–	54	–	–	–	–
SMILES	PREPL inhibitor	CTSL1 counter	PP5 inh	UBC13 polyUb	PP1 inh	UCH37 inh
O=C(/C=C/c1ccccc1)N1CCC(c2ccccc2)C1 (stereo not given)	–	–	–	–	–	–
[N-]=[N+]=CC(=O)C(Cc1ccccc1)N1C(=O)c2ccccc2C1=O (stereo not given)	–	25.7	–	–	–	–
O=C(Nc1ccccc1-c1ccccc1)c1ccccc1	–	–	–	–	–	–
Cc1ccc(C(=O)Nc2ccccc2C(=O)O)cc1S(=O)(=O)Nc1ccc(Br)cc1	–	–	–	–	16.4	–
Cc1nn(-c2ccccc2)cc1C=NNS(=O)(=O)c1ccccc1	·	·	·	·	·	–
CC(=NNC(=O)c1ccc2c(c1)OCO2)c1ccc(C(=O)O)s1	·	·	·	·	·	–
COCCOC(=O)C1=C(C)NC(=O)NC1c1cn(-c2ccccc2)nc1-c1cccs1 (stereo not given)	–	–	–	–	–	–
Cc1ccc(-n2c(C)cc(C=NNC(=O)c3ccc(CN4CCOCC4)cc3)c2C)cc1	·	·	·	·	·	–
CC(=O)O[C@H]1C(=O)[C@@]2(C)[C@H]([C@H](OC(=O)c3ccccc3)[C@]3(O)C[C@H](OC(=O)[C@H](O)[C@@H](NC(=O)c4ccccc4)c4ccccc4)C(C)=C1C3(C)C)[C@]1(OC(C)=O)CO[C@@H]1C[C@@H]2O	–	19	–	–	–	–
S=C(NN=Cc1ccc(Cl)cc1)N1CCOCC1	·	·	·	·	·	–
CCCC(=O)Nc1nc2n(n1)C(c1ccccc1)CC(=O)N2 (stereo not given)	–	–	–	–	–	–
C=C(C)Cc1c(C)nc(-c2ccccc2)[nH]c1=O	–	26	–	–	–	–
CN(C)CCSc1nc(N)c2c3c(sc2n1)CN(C)CC3	–	–	–	75	–	–
Cn1cccc1CC(=O)N/N=C/c1cccc2ccccc12	–	–	–	–	–	·
Cc1ccc(OCc2nnc(SCC(=O)Nc3cccc4ccccc34)n2-c2ccccc2)cc1	–	–	–	–	15	–
N#C/C(=C(O)\C=C\c1ccccc1)c1nc2ccccc2[nH]1	–	–	–	–	16	–
Cc1c(/C(O)=C2/C(=O)C(=O)N(CCN3CCOCC3)C2c2cccnc2)cnn1-c1ccccc1 (stereo not given)	–	–	–	–	–	21.9
COc1cc(C=NNc2nc3ccccc3s2)cc([N+](=O)[O-])c1O	·	·	·	·	·	22
O=[N+]([O-])c1ccc(-c2nnc(S)n2-c2ccccc2)cc1	–	–	–	·	–	·
O=C(COC(=O)c1ccc2c(c1)C(=O)N(Cc1ccncc1)C2=O)Nc1cccc2ccccc12	–	19	–	–	–	–
COc1ccc(C=NNC(=O)CC(=O)NCc2cccnc2)cc1	·	·	·	·	·	–
Cc1ccc(-n2nc3c(N4CCC(C(=O)NCc5ccccc5C)CC4)nnc(C)c3c2C)cc1	–	–	–	–	16	–
Cc1ccccc1CS(=O)(=O)c1nnc([C@H](Cc2ccccc2)NC(=O)OC(C)(C)C)o1	–	28.9	–	–	–	–
COC(=O)c1c(C)[nH]c(O)c1C=Nc1ccc(C(C)C)cc1	47	–	–	–	–	·
Cc1ccc(/C=N/NC(=S)N2CCOCC2)cc1	–	28	–	–	–	·
Cc1ccc(C)c(S(=O)(=O)Nc2cc(SCC(=O)O)c(O)c3ccccc23)c1	–	–	–	·	–	23.3
Cn1c(N)c(C(=O)COC(=O)c2cc(-c3ccco3)nc3ccccc23)c(=O)n(C)c1=O	·	·	·	–	·	–
